Source: ChEMBL document CHEMBL4118202, “Chiral analogues of (+)-cyclazosin as potent α1B-adrenoceptor selective antagonist” (Bioorg Med Chem, 2018)

Key:
[1] = species on record: Rattus norvegicus; test: Selectivity ratio of compound effect for antagonism of alpha1B adrenergic receptor in Wistar rat spleen to compound effect for antagonism of alpha1D adrenergic receptor in Wistar rat thoracic aorta
Summary of the method: (§1)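 Ratio taken as the antilog of the difference between rat tissue pA2 or pKB values for the two subtypes (vas deferens α1A, spleen α1B, aorta α1D organ-bath antagonism).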

[2] = molecular target: T1, Alpha-1B adrenergic receptor (Rattus norvegicus, UniProt P15823); test: Antagonist activity at alpha1B adrenergic receptor in Wistar rat spleen assessed as inhibition of phenylephrine-induced contraction incubated for 30 mins in presence of beta-adrenoceptor blocker propranolol hydrochloride; type: functional; conditions: read-out: pA2 (converted)
T1 sequence (P15823 whole entry): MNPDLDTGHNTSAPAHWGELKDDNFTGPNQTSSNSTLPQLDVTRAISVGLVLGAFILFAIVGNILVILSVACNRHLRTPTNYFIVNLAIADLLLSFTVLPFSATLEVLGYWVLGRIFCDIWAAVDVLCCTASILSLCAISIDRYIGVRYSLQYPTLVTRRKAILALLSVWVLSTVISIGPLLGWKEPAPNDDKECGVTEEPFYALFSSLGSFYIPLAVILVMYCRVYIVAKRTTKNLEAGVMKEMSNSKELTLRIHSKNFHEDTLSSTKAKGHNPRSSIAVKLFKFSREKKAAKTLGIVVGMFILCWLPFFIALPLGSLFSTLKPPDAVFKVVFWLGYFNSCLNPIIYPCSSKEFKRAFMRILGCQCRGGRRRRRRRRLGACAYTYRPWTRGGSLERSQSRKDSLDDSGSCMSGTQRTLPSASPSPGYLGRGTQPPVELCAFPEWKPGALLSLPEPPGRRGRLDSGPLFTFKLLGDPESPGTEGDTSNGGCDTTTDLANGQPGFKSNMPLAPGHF
Summary of the method: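 Spleen bisected longitudinally into strips in Krebs with propranolol 4 μM, held at 1 g and equilibrated 2 h. Two isometric cumulative phenylephrine curves, each followed by 30 min washing. Third curve after 30 min vehicle or antagonist. Potency as pA2 (Schild) or pKB at one concentration (van Rossum). Responses as % of control maximum; n ≥ 4.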

[3] = species on record: Homo sapiens; test: Selectivity ratio of compound effect for displacement of [3H]prazosin from human alpha1D adrenergic receptor expressed in CHO cell membranes to compound effect for displacement of [3H]prazosin from human alpha1A adrenergic receptor expressed in CHO cell membranes
Summary of the method: (§2)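 Ratio taken as the antilog of the difference between pKi values from [3H]prazosin displacement at human α1 subtypes expressed in CHO membranes.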

[4] = molecular target: T2, Alpha-1D adrenergic receptor (Homo sapiens, UniProt P25100); test: Displacement of [3H]prazosin from human alpha1D adrenergic receptor expressed in CHO cell membranes after 30 mins by rapid filtration method
T2 sequence (P25100 whole entry): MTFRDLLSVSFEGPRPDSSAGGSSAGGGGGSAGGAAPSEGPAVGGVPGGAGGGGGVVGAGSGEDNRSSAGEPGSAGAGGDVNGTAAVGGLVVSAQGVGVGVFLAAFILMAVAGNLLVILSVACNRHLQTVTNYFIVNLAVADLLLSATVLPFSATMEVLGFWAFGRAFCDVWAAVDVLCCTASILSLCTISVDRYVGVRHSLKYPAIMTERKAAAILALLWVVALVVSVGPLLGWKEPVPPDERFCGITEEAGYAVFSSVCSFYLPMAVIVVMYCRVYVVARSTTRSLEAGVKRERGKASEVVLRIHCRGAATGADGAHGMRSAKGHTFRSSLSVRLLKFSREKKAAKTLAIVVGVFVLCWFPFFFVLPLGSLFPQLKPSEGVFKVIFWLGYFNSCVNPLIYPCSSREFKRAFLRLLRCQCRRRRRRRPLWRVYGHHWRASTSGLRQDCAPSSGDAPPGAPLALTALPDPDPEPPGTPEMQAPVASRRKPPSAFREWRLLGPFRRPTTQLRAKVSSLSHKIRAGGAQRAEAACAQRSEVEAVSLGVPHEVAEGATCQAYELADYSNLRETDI
Summary of the method: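 Membranes (30 μg protein) from CHO cells stably transfected with the human α1a, α1b or α1d receptor. Incubated 30 min at 25 °C in 50 mM Tris-HCl pH 7.4 with 0.1–0.4 nM [3H]prazosin and competitor 1 pM–10 μM. Nonspecific binding defined by 10 μM phentolamine. Stopped by rapid filtration through PEI-treated filters. IC50 converted to Ki by Cheng-Prusoff; pKi from 2–3 experiments in triplicate.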

[5] = species on record: Homo sapiens; test: Selectivity ratio of compound effect for displacement of [3H]prazosin from human alpha1B adrenergic receptor expressed in CHO cell membranes to compound effect for displacement of [3H]prazosin from human alpha1D adrenergic receptor expressed in CHO cell membranes; summary of the method: as §2
[6] = molecular target: T3, Alpha-1A adrenergic receptor (Rattus norvegicus, UniProt P43140); test: (§3) Antagonist activity at alpha1A adrenergic receptor in Wistar rat prostatic rat vas deferens assessed as inhibition of noradrenaline-induced contraction preincubated for 30 mins followed by noradrenaline addition measured after 45 mins in presence of cocaine hydrochloride; type: functional; conditions: read-out: pA2 (converted)
T3 sequence (P43140 whole entry): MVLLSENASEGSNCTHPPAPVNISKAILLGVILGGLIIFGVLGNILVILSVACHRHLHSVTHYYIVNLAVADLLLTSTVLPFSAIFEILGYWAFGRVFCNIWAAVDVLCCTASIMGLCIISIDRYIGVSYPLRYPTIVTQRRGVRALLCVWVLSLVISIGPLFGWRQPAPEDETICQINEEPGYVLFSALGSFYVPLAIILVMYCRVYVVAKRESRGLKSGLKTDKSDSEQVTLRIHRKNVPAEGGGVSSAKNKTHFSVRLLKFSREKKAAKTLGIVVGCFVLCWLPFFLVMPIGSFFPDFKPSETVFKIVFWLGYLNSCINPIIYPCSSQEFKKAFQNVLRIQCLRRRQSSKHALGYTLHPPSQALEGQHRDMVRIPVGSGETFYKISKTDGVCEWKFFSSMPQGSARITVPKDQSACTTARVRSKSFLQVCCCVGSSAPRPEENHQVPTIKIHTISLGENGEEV
Summary of the method: (§4)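 Prostatic rat vas deferens, 2 cm portions, held at 0.35 g in Tyrode (pH 7.4, 37 °C, 95% O2/5% CO2). Cocaine 10 μM added 20 min before the agonist. Tissue equilibrated 45 min and primed twice with 10 μM noradrenaline. Isotonic cumulative noradrenaline curves were run before and after 30 min antagonist. pA2 came from Schild plots (≥3 concentrations); otherwise pKB (van Rossum). n ≥ 4.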

[7] = species on record: Rattus norvegicus; test: Selectivity ratio of compound effect for antagonism of alpha1B adrenergic receptor in Wistar rat spleen to compound effect for antagonism of alpha1A adrenergic receptor in Wistar rat prostatic rat vas deferens; summary of the method: as §1
[8] = molecular target: T4, Alpha-1A adrenergic receptor (Rattus norvegicus) (UniProt P43140); test: as §3; type: functional; summary of the method: as §4
T4 sequence (whole entry): T3 sequence (P43140 whole entry)

SMILES | Selectivity ratio [1] | Kb [2] [nM] | Selectivity ratio [3] | Ki [4] [nM] | Selectivity ratio [5] | Kb [6] [nM] | Selectivity ratio [7] | pKb [8]
COc1cc2nc(N3CCN(C(=O)OCc4ccccc4)[C@@H]4CCCC[C@@H]43)nc(N)c2cc1OC | 0.3 | 1.82 | 13 | 0.0398 | 0.2 | 16.2 | 9 | –
COc1cc2nc(N3CCN(C(=O)OCc4ccccc4)[C@H]4CCCC[C@H]43)nc(N)c2cc1OC | 141 | – | 1 | 3.98 | 11 | 776 | 457 | –
CCCN(CCC)c1nc(N2CCN(C(=O)c3ccco3)[C@H]3CCCC[C@H]32)nc2cc(OC)c(OC)cc12 | 44 | – | 4 | 5.13 | 17 | – | 93 | 5.89
CCCN(CCC)c1nc(N2CCN(C(=O)c3ccco3)[C@@H]3CCCC[C@@H]32)nc2cc(OC)c(OC)cc12 | 1 | – | 29 | 0.0631 | 0.5 | – | 1 | 7.02
CCCCCC(=O)N1CCN(c2nc(N)c3cc(OC)c(OC)cc3n2)[C@@H]2CCCC[C@@H]21 | 15 | – | 2 | 3.72 | 4 | – | 9 | 7.06
COc1cc2nc(N3CCN(C(C)=O)[C@H]4CCCC[C@H]43)nc(N)c2cc1OC | 562 | 3.02 | 2 | 105 | 12 | 3020 | 1000 | –
COc1cc2nc(N3CCN(C(=O)Cc4ccc5ccccc5c4)[C@H]4CCCC[C@H]43)nc(N)c2cc1OC | 15 | – | 8 | 2.24 | 2 | – | 30 | 6.56
COc1cc2nc(N3CCN(C(=O)C4COc5ccccc5O4)[C@H]4CCCC[C@H]43)nc(N)c2cc1OC (single isomer, unassigned; (-)) [CYCLODOXAZOSIN] | 32 | – | – | – | – | 200 | 81 | –
COc1cc2nc(N3CCN(C(=O)COc4c(OC)cccc4C(C)C)[C@H]4CCCC[C@H]43)nc(N)c2cc1OC | 0.3 | 191 | 2 | 0.389 | 3 | 151 | 0.8 | –
COc1cc2nc(N3CCN(C(=O)C(C)(C)C)[C@H]4CCCC[C@H]43)nc(N)c2cc1OC | 26 | – | 1 | 6.17 | 8 | – | 12 | 7.17
COc1cc2nc(N3CCN(C(C)=O)[C@@H]4CCCC[C@@H]43)nc(N)c2cc1OC | 4 | 0.617 | 60 | 0.151 | 0.2 | 44.7 | 72 | –
